Values after ≈ are worked out from the molar mass of the structure shown.
Legend:
Format in all cases: functional, cell-based
A2780 [1] = assay: Cytotoxicity against human cisplatin resistant A2780 cells after 72 hrs by MTT assay; settings: A2780, 72 h
Method in brief: (§1)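 Cells kept in RPMI 1640 with 10% FCS and penicillin/streptomycin at 37 °C, 5% CO2, grown to 80% confluency. Seeded at 30,000 cells/well (K562) or 8,000 cells/well (A2780 sens and cisplatin-resistant CisR). After 24 h, exposed to increasing concentrations for 72 h. MTT added, formazan dissolved in DMSO, absorbance read at 544/690 nm. Viability relative to untreated cells (100%), triplicates, IC50.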

A2780 [2] = assay: Cytotoxicity against human cisplatin sensitive A2780 cells after 72 hrs by MTT assay; settings: A2780, 72 h; method in brief: as §1
K562 = assay: Cytotoxicity against human K562 cells after 72 hrs by MTT assay; settings: K562, 72 h; method in brief: as §1
[3] = Cytotoxicity against mouse tsFT210 cells

Which IC50 (A2780 [1]) does the source give for `O=C1N[C@@H](Cc2c[nH]c3ccccc23)C(=O)N[C@H]1Cc1c[nH]c2ccccc12` here?
Its IC50 is over 100 µM.

And the IC50 (A2780 [2])?
Its IC50 is over 100 µM.

What about the IC50 (K562) of the same molecule?
The IC50 was over 100 µM.

Which IC50 (A2780 [1]) does the source give for `CC(C)=CCc1[nH]c2ccccc2c1C[C@@H]1NC(=O)[C@H](Cc2c[nH]c3ccccc23)NC1=O` here?
Its IC50 is 80.8 µM.

And the IC50 (A2780 [2])?
Its IC50 is 89.7 µM.

And the IC50 (K562)?
The IC50 was 29.8 µM.

What does the source list for `CC(C)=CCc1[nH]c2ccccc2c1C[C@@H]1NC(=O)[C@H](C)NC1=O`?
IC50 (A2780 [1]): 82.2 µM; IC50 (A2780 [2]): 89.8 µM; IC50 (K562): 35.2 µM

Which IC50 (A2780 [1]) does the source give for `CC(C)=CCc1[nH]c2ccccc2c1C[C@H]1NC(=O)[C@H]2CCCN2C1=O` here?
The IC50 was 85.6 µM.

And the IC50 (A2780 [2])?
The IC50 was 93.1 µM.

What about the IC50 (K562) of the same molecule?
The IC50 was 30.9 µM.

With `O=C1N[C@@H](Cc2c[nH]c3ccccc23)C(=O)N[C@H]1Cc1ccccc1` as the molecule, how does the IC50 (A2780 [1]) read?
The IC50 was over 100 µM.

And the IC50 (A2780 [2])?
The IC50 was over 100 µM.

What about the IC50 (K562) of the same molecule?
Its IC50 is over 100 µM.

For `CC(C)=CCc1[nH]c2ccccc2c1C[C@@H]1NC(=O)[C@H](Cc2c[nH]cn2)NC1=O`, which IC50 (A2780 [1]) is on record?
The IC50 was 91.7 µM.

And the IC50 (A2780 [2])?
Its IC50 is 91.8 µM.

What about the IC50 (K562) of the same molecule?
Its IC50 is 32.2 µM.

What does the source list for `C[C@@H]1NC(=O)[C@H](Cc2c[nH]c3ccccc23)NC1=O`?
IC50 (A2780 [1]): > 100 µM; IC50 (A2780 [2]): > 100 µM; IC50 (K562): > 100 µM

With `CC(C)=CCc1[nH]c2ccccc2c1C[C@@H]1NC(=O)[C@H]2CCCN2C1=O` as the molecule, how does the IC50 (A2780 [1]) read?
Its IC50 is 92 µM.

And the IC50 (A2780 [2])?
The IC50 was 106 µM.

What about the IC50 (K562) of the same molecule?
The IC50 was 34.7 µM.

Which IC50 (A2780 [1]) does the source give for `CC(C)=CCc1[nH]c2ccccc2c1C[C@@H]1NC(=O)[C@@H](C)NC1=O` here?
The IC50 was 77 µM.

And the IC50 (A2780 [2])?
The IC50 was 77.2 µM.

What about the IC50 (K562) of the same molecule?
The IC50 was 34.5 µM.

Which IC50 (A2780 [1]) does the source give for `CC(C)=CCc1[nH]c2ccccc2c1C[C@H]1NC(=O)[C@H](C)NC1=O` here?
The IC50 was 84.3 µM.

What about the IC50 (A2780 [2]) of the same molecule?
Its IC50 is 86.2 µM.

And the IC50 (K562)?
Its IC50 is 35.3 µM.

Which results are given for `O=C1N[C@@H](Cc2c[nH]c3ccccc23)C(=O)N2CCC[C@H]12`?
IC50 (A2780 [1]): > 100 µM; IC50 (A2780 [2]): > 100 µM; IC50 (K562): > 100 µM

Which results are given for `CC(C)=CCc1[nH]c2ccccc2c1C[C@@H]1NC(=O)[C@@H]2CCCN2C1=O` [TRYPROSTATIN B]?
MIC [3]: 4.4 µM (≈ 1.55 µg/mL); IC50 ([3]; tsFT210): 18.8 µM; IC50 (A2780 [1]): 85.9 µM; IC50 (A2780 [2]): 82.8 µM; IC50 (K562): 21.1 µM

With `CC(C)C[C@@H]1NC(=O)[C@H](Cc2c[nH]c3ccccc23)NC1=O` as the molecule, how does the IC50 (A2780 [1]) read?
Its IC50 is over 100 µM.

What about the IC50 (A2780 [2]) of the same molecule?
The IC50 was over 100 µM.

What about the IC50 (K562) of the same molecule?
The IC50 was over 100 µM.

Which IC50 (A2780 [1]) does the source give for `O=C1N[C@H](Cc2c[nH]c3ccccc23)C(=O)N2CCC[C@H]12` here?
Its IC50 is over 100 µM.

And the IC50 (A2780 [2])?
The IC50 was over 100 µM.

And the IC50 (K562)?
The IC50 was over 100 µM.

With `CC(C)=CCc1[nH]c2ccccc2c1C[C@@H]1NC(=O)[C@H](CC(C)C)NC1=O` as the molecule, how does the IC50 (A2780 [1]) read?
The IC50 was 75 µM.

And the IC50 (A2780 [2])?
The IC50 was 92.6 µM.

What about the IC50 (K562) of the same molecule?
The IC50 was 30.1 µM.

With `C[C@H]1NC(=O)[C@H](Cc2c[nH]c3ccccc23)NC1=O` as the molecule, how does the IC50 (A2780 [1]) read?
Its IC50 is over 100 µM.

What about the IC50 (A2780 [2]) of the same molecule?
The IC50 was over 100 µM.

And the IC50 (K562)?
Its IC50 is over 100 µM.

What does the source list for `CC(C)=CCc1[nH]c2ccccc2c1C[C@@H]1NC(=O)CNC1=O`?
IC50 (A2780 [1]): 85.2 µM; IC50 (A2780 [2]): 82.4 µM; IC50 (K562): 16.7 µM

What does the source list for `C[C@@H]1NC(=O)[C@@H](Cc2c[nH]c3ccccc23)NC1=O`?
IC50 (A2780 [1]): > 100 µM; IC50 (A2780 [2]): > 100 µM; IC50 (K562): > 100 µM

With `CC(C)=CCc1[nH]c2ccccc2c1C[C@H]1NC(=O)[C@@H](C)NC1=O` as the molecule, how does the IC50 (A2780 [1]) read?
Its IC50 is 81.1 µM.

And the IC50 (A2780 [2])?
Its IC50 is 85 µM.

And the IC50 (K562)?
The IC50 was 34.7 µM.

What does the source list for `O=C1N[C@@H](Cc2c[nH]c3ccccc23)C(=O)N2CCC[C@@H]12` [BREVIANAMIDE F]?
IC50 (A2780 [1]): > 100 µM; IC50 (A2780 [2]): > 100 µM; IC50 (K562): > 100 µM

For `O=C1N[C@H](Cc2c[nH]c3ccccc23)C(=O)N2CCC[C@@H]12`, which IC50 (A2780 [1]) is on record?
Its IC50 is over 100 µM.

What about the IC50 (A2780 [2]) of the same molecule?
Its IC50 is over 100 µM.

And the IC50 (K562)?
The IC50 was over 100 µM.

For `CC(C)=CCc1[nH]c2ccccc2c1C[C@@H]1NC(=O)[C@H](Cc2ccc(O)cc2)NC1=O`, which IC50 (A2780 [1]) is on record?
The IC50 was 83.3 µM.

What about the IC50 (A2780 [2]) of the same molecule?
The IC50 was 89.8 µM.

What about the IC50 (K562) of the same molecule?
Its IC50 is 31.6 µM.

Which results are given for `C[C@H]1NC(=O)[C@@H](Cc2c[nH]c3ccccc23)NC1=O`?
IC50 (A2780 [1]): > 100 µM; IC50 (A2780 [2]): > 100 µM; IC50 (K562): > 100 µM

With `CC(C)=CCc1[nH]c2ccccc2c1C[C@H]1NC(=O)[C@@H]2CCCN2C1=O` as the molecule, how does the IC50 (A2780 [1]) read?
Its IC50 is 87.8 µM.

What about the IC50 (A2780 [2]) of the same molecule?
The IC50 was 100 µM.

And the IC50 (K562)?
The IC50 was 40.4 µM.

For `O=C1N[C@@H](Cc2c[nH]c3ccccc23)C(=O)N[C@H]1Cc1c[nH]cn1`, which IC50 (A2780 [1]) is on record?
The IC50 was over 100 µM.

What about the IC50 (A2780 [2]) of the same molecule?
Its IC50 is over 100 µM.

What about the IC50 (K562) of the same molecule?
The IC50 was over 100 µM.

For `O=C1CNC(=O)[C@H](Cc2c[nH]c3ccccc23)N1`, which IC50 (A2780 [1]) is on record?
Its IC50 is over 100 µM.

What about the IC50 (A2780 [2]) of the same molecule?
The IC50 was over 100 µM.

What about the IC50 (K562) of the same molecule?
The IC50 was over 100 µM.

Which results are given for `O=C1N[C@@H](Cc2c[nH]c3ccccc23)C(=O)N[C@H]1Cc1ccc(O)cc1`?
IC50 (A2780 [1]): > 100 µM; IC50 (A2780 [2]): > 100 µM; IC50 (K562): > 100 µM

Which results are given for `CC(C)=CCc1[nH]c2ccccc2c1C[C@@H]1NC(=O)[C@H](Cc2ccccc2)NC1=O`?
IC50 (A2780 [1]): 81.6 µM; IC50 (A2780 [2]): 87 µM; IC50 (K562): 70.4 µM

Source: ChEMBL document CHEMBL2029224, “Prenylation at the indole ring leads to a significant increase of cytotoxicity of tryptophan-containing cyclic dipeptides” (Bioorg Med Chem Lett, 2012)
